Data published in ChEMBL document CHEMBL3425511 (J Med Chem, 2015).
Blank lines part the entries; values can stand above or below the compound they belong to. Active and inactive are the calls of the source.

Key:
[1] = molecular target: T1, Transient receptor potential cation channel subfamily V member 1 (Homo sapiens, UniProt Q8NER1); assay: Antagonist activity at recombinant human TRPV1 expressed in HEK293 cells assessed as inhibition of capsaicin-induced Ca2+ influx preincubated for 5 mins followed by capsaicin challenge; format: cell-based
[2] = tested on: Liver microsome; assay: (§1) Metabolic stability in rat liver microsomes assessed as compound remaining after 10 mins; format: ADME; details: microsomes, 10 min
In short: (§2)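 Compound incubated 10 min with liver microsomes of the stated species; amount of parent remaining reported as percent.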

[3] = tested on: Liver microsome; assay: (§3) Metabolic stability in human liver microsomes assessed as compound remaining after 10 mins; format: ADME; details: microsomes, 10 min; in short: as §2
[4] = Oral bioavailability in rat at 10 mg/kg; format: ADME, organism-based; details: in vivo
In short: (§4)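 Oral dosing at 10 mg/kg as a solution of the sodium salt in 20% HPβCD, n = 4 animals per group.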

[5] = tested on: Rattus norvegicus; assay: Reversal of complete freund's adjuvant-induced thermal hypersensitivity in po dosed Sprague-Dawley rat measured at 30 mins; format: functional
In short: (§5)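 Male Sprague−Dawley rats (195−350 g), intraplantar CFA (100 μL, 1:1 CFA:saline) with testing 24 h later, or carrageenan-λ (200 μL, 10 mg/mL) with testing 3 h later. Radiant heat withdrawal latency, 10−15 s baseline, 20 s cutoff; rats with ≥25% latency drop kept. Oral dosing at 2.5 mL/kg. Percent reversal = (treatment − post)/(pre − post) × 100, scored blind.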

[6] = tested on: Rattus norvegicus; assay: Reversal of complete freund's adjuvant-induced thermal hypersensitivity in po dosed Sprague-Dawley rat measured at 3 hrs; format: functional; in short: as §5
[7] = as §1; format: ADME; details: liver microsomes, read-out: Stability; in short: as §2
[8] = as §3; format: ADME; details: liver microsomes, read-out: Stability; in short: as §2
[9] = Clearance in rat at 2 mg/kg, iv; format: ADME, organism-based; design: dose 2 mg/kg, route intravenous; details: in vivo
In short: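 Intravenous dosing at 2 mg/kg as a solution of the sodium salt in 20% HPβCD, n = 4 animals per group.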

[10] = Half life in rat at 10 mg/kg, po; format: ADME, organism-based; design: dose 10 mg/kg, route oral; details: in vivo; in short: as §4
[11] = tested on: Rattus norvegicus; assay: Reversal of complete freund's adjuvant-induced thermal hypersensitivity in po dosed Sprague-Dawley rat after 60 mins; format: functional; in short: as §5
[12] = molecular target: T1, Transient receptor potential cation channel subfamily V member 1; assay: Antagonist activity at recombinant human TRPV1 expressed in HEK293 cells assessed as inhibition of capsaicin-induced Ca2+ influx at 1 uM preincubated for 5 mins followed by capsaicin challenge relative to control; format: cell-based
In short: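 HEK293 cells stably expressing human TRPV1, loaded with Calcium 3 dye 35 min at 37 °C, then 25 min at room temperature. Compound added and Ca²⁺ read 5 min (FLIPR or FDSS) before capsaicin at ~EC80 (typically 0.020−0.030 μM final). Response normalised to 90 or 100 μM capsaicin (100%) and 0.6 pM (0%).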

[13] = tested on: Rattus norvegicus; assay: Reversal of complete freund's adjuvant-induced thermal hypersensitivity in po dosed Sprague-Dawley rat measured after 30 to 180 mins; format: functional, organism-based; in short: as §5
[14] = species: Rattus norvegicus; assay: Drug level in rat treated with (trans)-1-(2-{2-[2-(4-Trifluoromethyl-phenyl)-vinyl]-1H-benzoimidazol-5-yl}-phenyl)-ethanol; format: ADME, organism-based; details: in vivo
[15] = tested on: Rattus norvegicus; assay: Reversal of complete freund's adjuvant-induced thermal hypersensitivity in Sprague-Dawley rat at 10 mg/kg, po measured after 30 to 180 mins; format: functional, organism-based; design: dose 10 mg/kg
[16] = species: Rattus norvegicus; assay: Drug metabolism in rat assessed as formation of (trans)-1-(2-{2-[2-(4-Trifluoromethyl-phenyl)-vinyl]-1H-benzoimidazol-5-yl}-phenyl)-ethanone; format: ADME, organism-based; details: in vivo
[17] = tested on: Rattus norvegicus; assay: Reversal of complete freund's adjuvant-induced thermal hypersensitivity in po dosed Sprague-Dawley rat measured at 100 mins; format: functional; in short: as §5
[18] = tested on: Rattus norvegicus; assay: Reversal of complete freund's adjuvant-induced thermal hypersensitivity in po dosed Sprague-Dawley rat assessed as plasma concentration required to reach ED50 measured at 100 mins; format: functional
In short: (§6)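 Rats dosed orally 100 min before radiant-heat testing. For CFA, plasma taken right after behavioural testing; for carrageenan, taken from a separate group dosed identically. Blood collected on lithium heparin and centrifuged, plasma stored at −80 °C. Plasma levels matching ED50 and ED80 (EC50/EC80) computed from the dose−response data.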

[19] = tested on: Rattus norvegicus; assay: Reversal of complete freund's adjuvant-induced thermal hypersensitivity in po dosed Sprague-Dawley rat assessed as plasma concentration required to reach ED80 measured at 100 mins; format: functional; in short: as §6
[20] = tested on: Rattus norvegicus; assay: Reversal of complete freund's adjuvant-induced thermal hypersensitivity in Sprague-Dawley rat at 30 mg/kg, po measured after 30 to 180 mins; format: functional, organism-based; design: dose 30 mg/kg

T1 sequence (Q8NER1 whole entry): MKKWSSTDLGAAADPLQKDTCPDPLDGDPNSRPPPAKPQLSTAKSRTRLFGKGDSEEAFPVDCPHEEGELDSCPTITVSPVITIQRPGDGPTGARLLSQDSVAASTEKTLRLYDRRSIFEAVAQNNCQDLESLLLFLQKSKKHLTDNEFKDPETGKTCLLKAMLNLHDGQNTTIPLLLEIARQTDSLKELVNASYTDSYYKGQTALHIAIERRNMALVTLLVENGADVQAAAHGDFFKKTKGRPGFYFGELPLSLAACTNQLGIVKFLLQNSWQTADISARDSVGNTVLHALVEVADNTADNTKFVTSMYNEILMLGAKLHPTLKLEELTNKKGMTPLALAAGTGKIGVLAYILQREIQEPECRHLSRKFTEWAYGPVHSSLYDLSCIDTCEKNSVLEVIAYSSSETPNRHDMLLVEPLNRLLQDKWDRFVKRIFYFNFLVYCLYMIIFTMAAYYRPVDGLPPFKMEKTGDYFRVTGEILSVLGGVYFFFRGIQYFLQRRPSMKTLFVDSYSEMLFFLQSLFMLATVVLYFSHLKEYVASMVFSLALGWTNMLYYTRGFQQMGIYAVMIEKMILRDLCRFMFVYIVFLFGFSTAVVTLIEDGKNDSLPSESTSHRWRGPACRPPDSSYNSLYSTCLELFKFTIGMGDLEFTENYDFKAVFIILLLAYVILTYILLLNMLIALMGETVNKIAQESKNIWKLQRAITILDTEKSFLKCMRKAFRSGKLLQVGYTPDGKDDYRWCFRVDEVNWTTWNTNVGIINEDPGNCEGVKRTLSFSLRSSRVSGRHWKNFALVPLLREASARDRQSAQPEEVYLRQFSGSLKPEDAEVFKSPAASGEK

IC50 [1]: 2.8 nM
Stability [2]: Stable
Stability [3]: Stable
bioavailability [4]: 13%
Compound: CC(C)(O)c1ccccc1-c1ccc2[nH]c(C#Cc3ccccc3)nc2c1
Activity [5]: 71%
Activity [6]: 41%

IC50 [1]: 10 nM
remaining at 10 min [7]: 50%
remaining at 10 min [8]: 85%
bioavailability [4]: 65%
clearance [9]: 13 mL/min/kg
half-life [10]: 4 h
Compound: CS(=O)(=O)Nc1ccccc1-c1ccc2[nH]c(/C=C/c3ccc(C(F)(F)F)cc3)nc2c1
Activity [11]: Dose-dependent effect
ED50 ([11]; Rattus norvegicus, Sprague-Dawley, po, 1 h): 4.3 mg/kg

inhibition [12]: 6%
Compound: CC(C)(C)c1ccc(Cc2nc3cc(-c4ccccc4O)ccc3[nH]2)cc1

IC50 [1]: 5.7 nM
Stability [2]: Stable
Stability [3]: Stable
Compound: CC(C)(O)c1ccccc1-c1ccc2[nH]c(/C=C/c3ccc(Cl)cc3)nc2c1
Activity [13]: inactive

Drug metabolism [14]: metabolite_detected
Compound: CC(=O)c1ccccc1-c1ccc2[nH]c(/C=C/c3ccc(C(F)(F)F)cc3)nc2c1

IC50 [1]: 9.2 nM
Compound: CC(C)c1ccc(/C=C/c2nc3cc(-c4ccccc4NS(C)(=O)=O)ccc3[nH]2)cc1

Stability [2]: Unstable
Compound: NS(=O)(=O)c1ccccc1-c1ccc2[nH]c(/C=C/c3cccc(OC(F)(F)F)c3)nc2c1

inhibition [12]: 10%
Compound: CC(C)(C)c1ccc(/C=C/c2nc3cc(-c4ccc(C(N)=O)cc4)ccc3[nH]2)cc1

Stability [2]: Unstable
Stability [3]: Unstable
Compound: NS(=O)(=O)c1ccccc1-c1ccc2[nH]c(CCc3ccc(C(F)(F)F)cc3)nc2c1

inhibition [12]: 63%
Compound: CS(=O)(=O)Nc1ccccc1-c1ccc2[nH]c(/C=C/c3ccc(OCC(F)(F)C(F)(F)F)cc3)nc2c1

inhibition [12]: 6%
Compound: CC(C)(C)c1ccc(CCCc2nc3cc(-c4ccccc4O)ccc3[nH]2)cc1

IC50 [1]: 25 nM
remaining at 10 min [7]: 43%
remaining at 10 min [8]: 12%
Compound: CC(=O)c1ccccc1-c1ccc2[nH]c(/C=C/c3ccc(C(C)(C)C)cc3)nc2c1

Stability [2]: Unstable
Compound: NS(=O)(=O)c1ccccc1-c1ccc2[nH]c(/C=C/c3ccc(OC(F)(F)F)cc3)nc2c1

IC50 [1]: 5.9 nM
Stability [2]: Stable
Stability [3]: Stable
Compound: CC(C)(O)c1ccccc1-c1ccc2[nH]c(/C=C/c3ccc(OC(F)(F)F)cc3)nc2c1
Activity [13]: inactive

IC50 [1]: 4.9 nM
Compound: CC(C)(O)c1ccccc1-c1ccc2[nH]c(/C=C/c3cccc(C(F)(F)F)c3)nc2c1
Activity [11]: 58%

IC50 [1]: 17 nM
Stability [2]: Stable
Compound: CS(=O)(=O)Nc1ccccc1-c1ccc2[nH]c(/C=C/c3ccc(OC(F)(F)F)cc3)nc2c1
Activity [15]: inactive

IC50 [1]: 40 nM
Compound: CC(C)(C)c1ccc(/C=C/c2nc3cc(-c4ccccc4C(N)=O)ccc3[nH]2)cc1

remaining at 10 min [7]: 89%
remaining at 10 min [8]: 97%
bioavailability [4]: 39%
Drug metabolism [16]: metabolite_detected
Compound: CC(O)c1ccccc1-c1ccc2[nH]c(/C=C/c3ccc(C(F)(F)F)cc3)nc2c1 (stereo not given)

IC50 [1]: 19 nM
Compound: CC(C)(O)c1ccccc1-c1ccc2[nH]c(/C=C/c3ccc(S(=O)(=O)C(F)(F)F)cc3)nc2c1
Activity [13]: inactive

remaining at 10 min [7]: 29%
remaining at 10 min [8]: 9%
Compound: CC(C)(C)c1ccc(/C=C/c2nc3cc(-c4ccccc4NS(C)(=O)=O)ccc3[nH]2)cc1

inhibition [12]: 12%
Compound: CC(C)(C)c1ccc(/C=C/c2nc3cc(-c4cccc(C(N)=O)c4)ccc3[nH]2)cc1

inhibition [12]: 48%
Compound: CS(=O)(=O)Nc1ccccc1-c1ccc2[nH]c(/C=C/c3cccc(C(F)(F)F)c3)nc2c1

IC50 [1]: 20 nM
Compound: NS(=O)(=O)c1ccccc1-c1ccc2[nH]c(C#Cc3ccc(C(F)(F)F)cc3)nc2c1

IC50 [1]: 2.8 nM
remaining at 10 min [7]: 5%
remaining at 10 min [8]: 45%
Compound: CC(C)(O)c1ccccc1-c1ccc2[nH]c(CCc3ccc(C(F)(F)F)cc3)nc2c1

IC50 [1]: 4.5 nM
Stability [2]: Stable
Stability [3]: Stable
Compound: CC(C)(O)c1ccccc1-c1ccc2[nH]c(C#Cc3ccc(C(F)(F)F)cc3)nc2c1

Compound: NS(=O)(=O)c1ccccc1-c1ccc2[nH]c(/C=C/c3ccc(C(F)(F)F)cc3)nc2c1
ED50 [17]: 2.6 mg/kg
ED80 [17]: 10.3 mg/kg
Activity [18]: 1757 ng/mL
Activity [19]: 62788 ng/mL

inhibition [12]: 10%
Compound: CC(=O)Nc1ccc(-c2ccc3[nH]c(/C=C/c4ccc(C(C)(C)C)cc4)nc3c2)cc1

Compound: Cc1ccc(-c2cc(C(F)(F)F)nn2-c2ccc(S(N)(=O)=O)cc2)cc1
Activity [20]: Active

inhibition [12]: 44%
Compound: CS(=O)(=O)Nc1ccccc1-c1ccc2[nH]c(/C=C/c3ccccc3C(F)(F)F)nc2c1
